Each block holds one molecule with its values, some of them ahead of it. The source made the active and inactive calls. The rule behind the calls is not given here.
Key:
[1] = target: T1, Aldo-keto reductase family 1 member C3 (Homo sapiens, UniProt P42330); test: Inhibition of human 17beta-HSD5 expressed in HEK293 cells using androstenedione as substrate assessed as testosterone synthesis after 4 hrs; assay type: cell-based
T1 sequence (P42330 whole entry): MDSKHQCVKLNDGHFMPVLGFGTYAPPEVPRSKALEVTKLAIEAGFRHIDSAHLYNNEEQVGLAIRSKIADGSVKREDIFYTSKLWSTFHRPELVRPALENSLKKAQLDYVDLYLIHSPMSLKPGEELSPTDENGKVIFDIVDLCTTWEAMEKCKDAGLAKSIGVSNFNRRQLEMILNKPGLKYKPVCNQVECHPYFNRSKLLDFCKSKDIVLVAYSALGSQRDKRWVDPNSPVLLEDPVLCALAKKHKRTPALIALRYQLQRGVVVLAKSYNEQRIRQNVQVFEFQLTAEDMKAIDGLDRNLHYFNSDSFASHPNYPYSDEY
Outline: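 HEK293 cells stably expressing human 17β-HSD5 were seeded at 2×10^4 cells/well in D-MEM/10% FBS and incubated overnight at 37 °C, 5% CO2. Androstenedione (final 300 nmol/mL) was added with compound. After 4 h, supernatant testosterone was measured by DELFIA immunoassay.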

[2] = AUC (0 to 24 hrs) in Sprague-Dawley rat at 1 mg/kg, iv; assay type: ADME, organism-based; parameters: time < 24 hr, dose 1 mg/kg, route intravenous; conditions: plasma
Outline: (§1)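 Male Sprague-Dawley rats aged 8 weeks received a single 1 mg/kg dose. The iv vehicle was saline with 15% DMF and 20% PEG 400; the oral vehicle was water with 10% DMF and 10% propylene glycol. Blood was sampled at multiple times up to 24 h and spun at 16,000 g for 2 min at 4 °C. Plasma drug was measured by HPLC-MS/MS.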

[3] = Solubility of the compound at pH 6.8; assay type: physicochemical; conditions: buffer
Outline: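 A 10 mM DMSO solution (13 μL) was added to 1 mL of Japanese Pharmacopoeia second disintegration fluid (pH 6.8) and shaken at 25 °C for 20 h. Solubility was calculated from the LC peak-area ratio of sample to standard.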

[4] = Plasma concentration in ICR mouse at 30 mg/kg, po after 4 hrs by HPLC analysis; assay type: ADME, organism-based; parameters: dose 30 mg/kg, route oral
Outline: (§2)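 ICR mice were dosed orally, and blood was collected 1 or 4 h later. Compound was extracted from plasma with acetonitrile and quantified by HPLC.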

[5] = Total clearance in Sprague-Dawley rat at 1 mg/kg, iv; assay type: ADME, organism-based; parameters: dose 1 mg/kg, route intravenous; conditions: in vivo; outline: as §1
[6] = Tmax in Sprague-Dawley rat at 1 mg/kg, po; assay type: ADME, organism-based; parameters: dose 1 mg/kg, route oral; conditions: in vivo; outline: as §1
Mus musculus [7] = test: Inhibition of androstenedione-induced testosterone production in tumor of human CWR22R cells xenografted in po dosed BALB/c athymic nude mouse treated 1 hr prior to androstenedione-challenge measured after 2 hrs; assay type: functional, organism-based
Outline: (§3)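 Male BALB/c athymic nude mice aged 4-6 weeks were castrated, then given subcutaneous CWR22R tumor cells (protease-digested fragments in RPMI 1640/20% FBS mixed 1:1 with Matrigel) into each flank. About 3 weeks later, size-matched mice were randomized (n = 4/group) and dosed orally. Androstenedione (1 ng/100 mm3 tumor) was injected intratumorally 1 h post-dose. Tumors were removed at 2 h, homogenized in 200 mmol/L phosphate pH 7.4, and extracted with tert-butyl methyl ether; testosterone was read by DELFIA.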

Cytochrome P450 1A2 = target: T2, Cytochrome P450 1A2 (Homo sapiens, UniProt P05177); test: Inhibition of CYP1A2 (unknown origin); assay type: ADME
T2 sequence (P05177 whole entry): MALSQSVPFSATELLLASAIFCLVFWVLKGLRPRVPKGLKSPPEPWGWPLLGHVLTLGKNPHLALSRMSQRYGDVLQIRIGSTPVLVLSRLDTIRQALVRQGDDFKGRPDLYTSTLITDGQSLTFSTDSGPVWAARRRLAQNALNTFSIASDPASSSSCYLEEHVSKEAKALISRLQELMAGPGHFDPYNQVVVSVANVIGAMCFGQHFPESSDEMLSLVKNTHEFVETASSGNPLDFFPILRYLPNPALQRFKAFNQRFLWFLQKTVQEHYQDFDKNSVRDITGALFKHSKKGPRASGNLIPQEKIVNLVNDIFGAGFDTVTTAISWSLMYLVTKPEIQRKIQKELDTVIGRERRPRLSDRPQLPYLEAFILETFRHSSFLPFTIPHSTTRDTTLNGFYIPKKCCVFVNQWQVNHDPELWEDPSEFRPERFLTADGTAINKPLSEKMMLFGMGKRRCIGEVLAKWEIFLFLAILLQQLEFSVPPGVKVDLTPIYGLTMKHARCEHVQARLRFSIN

Cytochrome P450 2C9 = Cytochrome P450 2C9 (Homo sapiens, UniProt P11712); test: Inhibition of CYP2C9 (unknown origin); assay type: ADME
[8] = AUC (0 to 24 hrs) in Sprague-Dawley rat at 1 mg/kg, po; assay type: ADME, organism-based; parameters: time < 24 hr, dose 1 mg/kg, route oral; conditions: plasma; outline: as §1
[9] = Volume of distribution at steady state in Sprague-Dawley rat at 1 mg/kg, iv; assay type: ADME, organism-based; parameters: dose 1 mg/kg, route intravenous; conditions: in vivo, read-out: Vdss; outline: as §1
[10] = Oral bioavailability in Sprague-Dawley rat at 1 mg/kg; assay type: ADME, organism-based; conditions: in vivo; outline: as §1
Mus musculus [11] = test: Inhibition of androstenedione-induced testosterone production in tumor of human CWR22R cells xenografted in BALB/c athymic nude mouse at 10 mg/kg, po treated 1 hr prior to androstenedione-challenge measured after 2 hrs; assay type: functional, organism-based; parameters: dose 10 mg/kg; outline: as §3
[12] = target: Voltage-gated inwardly rectifying potassium channel KCNH2 (Homo sapiens, UniProt Q12809); test: Inhibition of human ERG channel by Rb efflux assay
Cytochrome P450 2C19 = Cytochrome P450 2C19 (Homo sapiens, UniProt P33261); test: Inhibition of CYP2C19 (unknown origin); assay type: ADME
[13] = target: T1, Aldo-keto reductase family 1 member C3; test: Inhibition of human AKR1C3-mediated 9,10-phenanthrenequinone reduction after 10 to 20 mins by spectrophotometry in presence of NADPH
Outline: (§4)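 Purified human AKR1C enzyme (final 10 μg/mL) was mixed with 9,10-phenanthrenequinone (4 μmol/L), NADPH (200 μmol/L) and compound in 100 mM potassium phosphate pH 6.0, at room temperature for 10-20 min. NADPH absorbance was read at 340 nm and normalized to no-enzyme (0%) and no-compound (100%) controls. IC50 was obtained by Sigmoid-Emax nonlinear regression.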

[14] = Cmax in Sprague-Dawley rat at 1 mg/kg, po; assay type: ADME, organism-based; parameters: dose 1 mg/kg, route oral; conditions: in vivo; outline: as §1
[15] = Plasma concentration in ICR mouse at 30 mg/kg, po after 1 hr by HPLC analysis; assay type: ADME, organism-based; parameters: dose 30 mg/kg, route oral; outline: as §2
[16] = target: T3, Aldo-keto reductase family 1 member C2 (Homo sapiens, UniProt P52895); test: Inhibition of human AKR1C2-mediated 9,10-phenanthrenequinone reduction after 10 to 20 mins by spectrophotometry in presence of NADPH; outline: as §4
T3 sequence (P52895 whole entry): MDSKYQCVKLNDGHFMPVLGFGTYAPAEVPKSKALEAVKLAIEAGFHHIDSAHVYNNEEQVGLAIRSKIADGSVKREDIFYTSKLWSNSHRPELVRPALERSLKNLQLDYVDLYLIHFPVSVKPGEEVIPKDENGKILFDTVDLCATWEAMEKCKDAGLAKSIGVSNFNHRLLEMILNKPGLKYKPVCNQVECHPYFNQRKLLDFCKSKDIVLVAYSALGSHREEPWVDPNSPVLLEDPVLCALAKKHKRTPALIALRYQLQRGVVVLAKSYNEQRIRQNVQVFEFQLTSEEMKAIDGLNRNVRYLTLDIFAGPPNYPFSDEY

[17] = Permeability of the compound after 2 hrs at pH 6.5 by PAMPA; assay type: ADME; conditions: read-out: permeability
Outline: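 PAMPA used a donor at pH 6.5 (universal buffer, 10% DMSO, typical final sample 50 μM, filtered) and an acceptor at pH 7.4, separated by a filter coated with 20% lecithin in dodecane. Plates were incubated at 25 °C for 2 h under saturated humidity. Both compartments were quantified by UV spectrum (270-400 nm) against standards, with a mass balance correction; Pe was then calculated.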

Cytochrome P450 3A4 = Cytochrome P450 3A4 (Homo sapiens, UniProt P08684); test: Inhibition of CYP3A4 (unknown origin) using nifedipine as substrate; assay type: ADME
[18] = target: T1, Aldo-keto reductase family 1 member C3; test: Inhibition of human 17beta-HSD5 expressed in human CWR22R cells using androstenedione as substrate assessed as testosterone synthesis after 4 hrs; assay type: cell-based
Outline: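 CWR22R cells were seeded at 2×10^4 cells/well in RPMI-1640/10% FBS and incubated overnight at 37 °C, 5% CO2. Compound was added with androstenedione (final 300 nmol/mL). After 4 h, supernatant testosterone was quantified by DELFIA.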

Cytochrome P450 2D6 = Cytochrome P450 2D6 (Homo sapiens, UniProt P10635); test: Inhibition of CYP2D6 (unknown origin); assay type: ADME
[19] = Half life in Sprague-Dawley rat at 1 mg/kg, iv; assay type: ADME, organism-based; parameters: dose 1 mg/kg, route intravenous; conditions: in vivo; outline: as §1

Chain of Cytochrome P450 2D6 (P10635 whole entry): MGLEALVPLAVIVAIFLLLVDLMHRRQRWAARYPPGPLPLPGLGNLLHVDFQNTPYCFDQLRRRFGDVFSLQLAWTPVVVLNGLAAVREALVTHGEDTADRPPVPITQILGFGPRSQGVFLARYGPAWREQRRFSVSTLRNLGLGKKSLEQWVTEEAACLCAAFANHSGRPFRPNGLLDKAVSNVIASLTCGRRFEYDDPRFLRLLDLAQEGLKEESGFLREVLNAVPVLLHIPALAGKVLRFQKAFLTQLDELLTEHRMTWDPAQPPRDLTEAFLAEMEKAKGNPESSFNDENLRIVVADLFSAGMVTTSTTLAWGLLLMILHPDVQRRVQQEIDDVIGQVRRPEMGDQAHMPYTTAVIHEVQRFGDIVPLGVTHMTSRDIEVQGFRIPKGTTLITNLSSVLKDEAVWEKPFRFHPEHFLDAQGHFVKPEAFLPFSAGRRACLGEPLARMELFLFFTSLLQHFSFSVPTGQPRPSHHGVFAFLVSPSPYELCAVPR
Chain of Cytochrome P450 3A4 (P08684 whole entry): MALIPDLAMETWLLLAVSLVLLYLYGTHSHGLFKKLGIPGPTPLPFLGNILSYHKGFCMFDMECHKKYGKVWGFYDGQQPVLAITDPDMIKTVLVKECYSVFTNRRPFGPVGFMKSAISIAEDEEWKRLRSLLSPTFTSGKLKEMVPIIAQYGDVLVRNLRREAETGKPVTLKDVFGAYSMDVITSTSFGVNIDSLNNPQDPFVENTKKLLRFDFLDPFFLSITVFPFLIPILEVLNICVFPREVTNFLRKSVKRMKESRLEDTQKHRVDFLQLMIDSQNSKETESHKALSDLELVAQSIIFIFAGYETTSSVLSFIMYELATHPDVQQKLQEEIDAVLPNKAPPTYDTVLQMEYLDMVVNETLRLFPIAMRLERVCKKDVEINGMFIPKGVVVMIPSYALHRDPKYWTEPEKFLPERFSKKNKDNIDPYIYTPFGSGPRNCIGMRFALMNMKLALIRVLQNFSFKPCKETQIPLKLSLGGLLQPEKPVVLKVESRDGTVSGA
Chain of Voltage-gated inwardly rectifying potassium channel KCNH2 (Q12809 whole entry): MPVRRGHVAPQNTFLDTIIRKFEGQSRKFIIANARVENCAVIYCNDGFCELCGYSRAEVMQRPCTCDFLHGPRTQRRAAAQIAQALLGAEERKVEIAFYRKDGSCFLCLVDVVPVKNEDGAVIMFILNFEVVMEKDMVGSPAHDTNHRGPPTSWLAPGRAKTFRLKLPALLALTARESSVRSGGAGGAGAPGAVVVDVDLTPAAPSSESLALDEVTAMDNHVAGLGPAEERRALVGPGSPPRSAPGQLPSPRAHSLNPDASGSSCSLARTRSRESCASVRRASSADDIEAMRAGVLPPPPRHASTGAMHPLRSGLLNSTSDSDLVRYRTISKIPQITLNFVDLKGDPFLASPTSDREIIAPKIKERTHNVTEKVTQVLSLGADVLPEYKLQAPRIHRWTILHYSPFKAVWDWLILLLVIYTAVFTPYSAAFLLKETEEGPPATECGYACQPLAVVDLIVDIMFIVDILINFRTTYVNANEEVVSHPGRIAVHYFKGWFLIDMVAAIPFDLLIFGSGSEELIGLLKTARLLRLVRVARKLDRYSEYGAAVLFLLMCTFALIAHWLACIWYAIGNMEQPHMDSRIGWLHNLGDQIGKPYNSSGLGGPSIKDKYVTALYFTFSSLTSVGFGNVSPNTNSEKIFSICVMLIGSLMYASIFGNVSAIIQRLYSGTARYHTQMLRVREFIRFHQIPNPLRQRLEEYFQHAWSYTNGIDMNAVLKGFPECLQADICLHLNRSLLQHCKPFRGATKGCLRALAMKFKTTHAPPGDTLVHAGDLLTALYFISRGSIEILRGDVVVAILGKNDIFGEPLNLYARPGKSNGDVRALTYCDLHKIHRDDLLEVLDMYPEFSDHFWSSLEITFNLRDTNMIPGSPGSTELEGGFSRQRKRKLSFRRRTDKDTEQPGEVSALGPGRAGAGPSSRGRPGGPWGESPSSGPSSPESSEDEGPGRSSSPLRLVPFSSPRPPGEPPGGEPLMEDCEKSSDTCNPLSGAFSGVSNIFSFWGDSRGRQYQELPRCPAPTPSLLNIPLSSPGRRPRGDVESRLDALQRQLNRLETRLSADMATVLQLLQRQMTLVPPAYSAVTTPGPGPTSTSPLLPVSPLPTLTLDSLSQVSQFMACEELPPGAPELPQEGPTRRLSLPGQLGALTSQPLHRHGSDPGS
Chain of Cytochrome P450 2C9 (P11712 whole entry): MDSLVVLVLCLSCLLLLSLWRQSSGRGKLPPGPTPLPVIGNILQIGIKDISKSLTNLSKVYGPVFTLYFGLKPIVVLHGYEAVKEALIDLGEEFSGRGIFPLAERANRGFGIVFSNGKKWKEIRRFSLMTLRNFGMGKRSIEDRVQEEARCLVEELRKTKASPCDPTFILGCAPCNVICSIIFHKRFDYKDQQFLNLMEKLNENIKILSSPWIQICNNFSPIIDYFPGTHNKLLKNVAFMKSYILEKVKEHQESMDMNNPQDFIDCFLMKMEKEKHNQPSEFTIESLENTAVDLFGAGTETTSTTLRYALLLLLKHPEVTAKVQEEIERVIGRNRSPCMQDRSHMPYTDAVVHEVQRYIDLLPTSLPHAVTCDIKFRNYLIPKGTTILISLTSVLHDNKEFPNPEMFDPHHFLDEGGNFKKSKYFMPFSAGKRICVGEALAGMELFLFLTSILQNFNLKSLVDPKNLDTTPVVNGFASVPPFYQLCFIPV
Chain of Cytochrome P450 2C19 (P33261 whole entry): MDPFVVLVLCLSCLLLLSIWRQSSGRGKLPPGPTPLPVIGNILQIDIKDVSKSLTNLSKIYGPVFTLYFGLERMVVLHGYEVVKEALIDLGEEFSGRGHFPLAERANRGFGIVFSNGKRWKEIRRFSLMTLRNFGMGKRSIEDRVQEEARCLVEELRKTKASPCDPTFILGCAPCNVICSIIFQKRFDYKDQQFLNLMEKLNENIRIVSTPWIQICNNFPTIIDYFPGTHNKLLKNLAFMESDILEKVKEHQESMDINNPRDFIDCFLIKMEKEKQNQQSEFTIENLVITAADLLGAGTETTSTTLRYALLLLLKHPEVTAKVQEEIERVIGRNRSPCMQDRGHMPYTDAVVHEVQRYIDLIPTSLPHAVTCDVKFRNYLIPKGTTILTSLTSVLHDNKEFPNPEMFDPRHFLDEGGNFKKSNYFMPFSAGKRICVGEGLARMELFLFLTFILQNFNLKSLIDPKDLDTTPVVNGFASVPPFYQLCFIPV

IC50 [1]: 4.5 nM
Structure (SMILES): O=C(c1cc2ccccc2[nH]1)N1CCC(CCO)CC1

IC50 [1]: 2100 nM
Structure (SMILES): O=C(c1cc2ccccc2[nH]1)N1CCCC(CCO)C1 (centres undefined)

IC50 [1]: 230 nM
Structure (SMILES): O=C(c1cc2ccccc2[nH]1)N1CCCCC1CCO (centres undefined)

IC50 [1]: 12 nM
Structure (SMILES): CC(O)CC1CCN(C(=O)c2cc3ccccc3[nH]2)CC1 (centres undefined)

IC50 [1]: 160 nM
Structure (SMILES): Cc1ccc2[nH]c(C(=O)N3CCC(CCCO)CC3)cc2c1

IC50 [1]: 13 nM
Structure (SMILES): CC(=O)CC1CCN(C(=O)c2cc3ccccc3[nH]2)CC1

IC50 [1]: 140 nM
Structure (SMILES): O=C(c1cc2ccccc2[nH]1)N1CC(CCO)C1

IC50 [1]: 1100 nM
Structure (SMILES): O=C(c1cc2ccccc2[nH]1)N1CCC(CCO)C1 (centres undefined)

AUC(0-t) at 24 h [2]: 395 ng·h/mL
solubility [3]: > 100 µM
concentration at 4 h [4]: 3100 nM
clearance [5]: 42 mL/min/kg
Tmax [6]: 30 min
IC50 (Cytochrome P450 1A2): > 25000 nM
IC50 (Cytochrome P450 2C9): > 25000 nM
AUC(0-t) at 24 h [8]: 255 ng·h/mL
Vd [9]: 1.7 L/kg
bioavailability [10]: 65%
IC50 (Cytochrome P450 2C19): > 25000 nM
IC50 [13]: 24 nM
Cmax [14]: 180 ng/mL
concentration at 1 h [15]: 10900 nM
IC50 [1]: 0.34 nM
IC50 [16]: > 20000 nM
Papp at 2 h [17]: > 30 ×10⁻⁶ cm/s
IC50 (Cytochrome P450 3A4): > 100000 nM
IC50 [18]: 1.9 nM
IC50 (Cytochrome P450 2D6): > 25000 nM
half-life [19]: 27.6 min
Structure (SMILES): Cc1ccc2[nH]c(C(=O)N3CCC(CC(C)(C)O)CC3)cc2c1
inhibition (Mus musculus [7]): Dose-dependent effect
inhibition (Mus musculus [11]): Active
IC50 [12]: > 100000 nM

IC50 [1]: > 10000 nM
Structure (SMILES): Cc1ccc2[nH]c(C(=O)N3CCC(CC(=O)O)CC3)cc2c1

IC50 [1]: 33 nM
Structure (SMILES): COCCC1CCN(C(=O)c2cc3ccccc3[nH]2)CC1

IC50 [1]: 1200 nM
Structure (SMILES): O=C(NCCCCCO)c1cc2ccccc2[nH]1

IC50 [1]: 790 nM
Structure (SMILES): Cc1ccc2[nH]c(C(=O)N3CCC(CO)CC3)cc2c1

solubility [3]: > 100 µM
concentration at 4 h [4]: < 100 nM
concentration at 1 h [15]: < 100 nM
IC50 [1]: 37 nM
Papp at 2 h [17]: > 30 ×10⁻⁶ cm/s
IC50 [18]: 58 nM
Structure (SMILES): Cc1ccc2[nH]c(C(=O)N3CCC(CCO)CC3)cc2c1

solubility [3]: > 100 µM
concentration at 4 h [4]: < 100 nM
concentration at 1 h [15]: 2610 nM
IC50 [1]: 2.1 nM
Papp at 2 h [17]: 26 ×10⁻⁶ cm/s
Structure (SMILES): CC(C)(O)CC1CCN(C(=O)c2cc3ccccc3[nH]2)CC1

IC50 [1]: 770 nM
Structure (SMILES): Cc1ccc2[nH]c(C(=O)N3CCN(CCO)CC3)cc2c1

IC50 [1]: 2800 nM
Structure (SMILES): Cc1ccc2[nH]c(C(=O)N3CC=CCC3)cc2c1
